Legend:
[1] = Stability in mouse liver microsomes assessed as parent compound remaining at 1 uM measured after 60 mins in absence of NADPH by LC-MS/MS analysis; assay type: ADME, Microsome; settings: for remaining at 1 h, 1 µM: liver microsomes, read-out: Stability
Procedure, shortened: (§1)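 Cofactor-free control for cofactor-independent degradation. Mouse or human liver microsomes at 0.2 mg/mL, 1 μM compound (final), 100 mM potassium phosphate at pH 7.4, no NADPH regenerating system. Adding microsomes started the reaction; run in triplicate. Sampled at 60 min and quenched with three volumes of ice-cold acetonitrile spiked with internal standard.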

[2] = Stability in human liver microsomes assessed as parent compound remaining at 1 uM measured after 60 mins in absence of NADPH by LC-MS/MS analysis; assay type: ADME, Microsome; settings: for remaining at 1 h, 1 µM: liver microsomes, read-out: Stability; procedure, shortened: as §1
Cytochrome P450 = assay: Stability in human liver microsomes assessed as CYP450-mediated metabolism by measuring parent compound remaining at 1 uM measured after 60 mins in presence of NADPH generating system by LC-MS/MS analysis; assay type: ADME; settings: 1 h
Procedure, shortened: (§2)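 Liver microsomes from mouse or human, 0.2 mg/mL, with 1 μM compound (final) in 100 mM potassium phosphate at pH 7.4. Adding microsomes started the reaction; triplicates. After 60 min, quenched with 3 volumes of ice-cold acetonitrile containing internal standard.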

[3] = Stability in mouse liver microsomes assessed as CYP450-mediated metabolism by measuring parent compound remaining at 1 uM measured after 60 mins in presence of NADPH generating system by LC-MS/MS analysis; assay type: ADME; settings: 1 h; procedure, shortened: as §2

| remaining at 1 h, 1 µM [1] [%] | remaining at 1 h, 1 µM [2] [%] | Stability (Cytochrome P450) [%] | Parent compound remaining [3] [%] | Stability ([1]; microsomes, 1 h, 1 µM) | Stability ([2]; microsomes, 1 h, 1 µM) | SMILES |
| --- | --- | --- | --- | --- | --- | --- |
| > 95 | > 95 | 113 | 117 |  |  | COc1ccc(-c2c(C)nc3c(N4CC[C@@H](NC(=O)C(F)(F)F)C4)cc(C)nn23)cc1OC |
| > 95 | > 95 |  |  |  |  | COc1ccc(-c2c(C)nc3c(N4CC[C@@H](N=[N+]=[N-])C4)cc(C)nn23)cc1OC |
| > 95 | > 95 | 90 | 87 |  |  | COc1ccc(-c2c(C)nc3c(N4CC[C@@H](NC(=O)Nc5ccccc5)C4)cc(C)nn23)cc1OC |
| > 95 | > 95 |  |  |  |  | COc1ccc(-c2c(C)nc3c(N4CC[C@@H](NC(C)=O)C4)ccnn23)cc1OC |
| > 95 | > 95 | 95 | 78 |  |  | COc1ccc(-c2c(C)nc3c(N4CC[C@@H](NS(=O)(=O)c5cccs5)C4)cc(C)nn23)cc1OC |
| > 95 | > 95 |  |  |  |  | COc1ccc(-c2c(C)nc3c(N4CC[C@@H](NC(=O)NC(C)C)C4)cc(C)nn23)cc1OC |
| > 95 | > 95 |  |  |  |  | COc1ccc(-c2c(C)nc3c(N4CC[C@@H](NS(C)(=O)=O)C4)cc(C)nn23)cc1OC |
| > 95 | > 95 |  |  |  |  | COc1ccc(-c2c(C)nc3c(N4CC[C@@H](NC(=O)COc5ccccc5)C4)cc(C)nn23)cc1OC |
| > 95 | > 95 |  |  |  |  | COc1ccc(-c2c(C)nc3c(N4CC[C@@H](NC(C)=O)C4)cc(Cl)nn23)cc1OC |
| > 95 | > 95 |  |  |  |  | COc1ccc(-c2c(C)nc3c(N4CC[C@@H](F)C4)cc(C)nn23)cc1OC |
| > 95 | > 95 |  |  |  |  | COc1ccc(-c2c(C)nc3c(N4CC[C@@H](NC(=O)Oc5cccc(C)c5)C4)cc(C)nn23)cc1OC |
| > 95 | > 95 |  |  |  |  | COc1ccc(-c2c(C)nc3c(N4CCN(C(C)=O)CC4)cc(C)nn23)cc1OC |
| > 95 | > 95 |  |  |  |  | COc1ccc(-c2c(C)nc3c(N4CC[C@@H](NC(C)=O)C4)cc(C)nn23)cc1F |
| > 95 | > 95 |  |  |  |  | COc1ccc(-c2c(C)nc3c(N4CC[C@@H](N)C4)cc(C)nn23)cc1OC |
| > 95 | > 95 |  |  |  |  | COc1cc(-c2c(C)nc3c(N4CC[C@@H](NC(C)=O)C4)cc(C)nn23)cc(OC)c1OC |
| > 95 | > 95 |  |  |  |  | COc1ccc(-c2c(C)nc3c(N4CC[C@@H](OC(C)=O)C4)cc(C)nn23)cc1OC |
| > 95 | > 95 |  |  |  |  | COc1ccc(-c2c(C)nc3c(N4CC[C@@H](NS(N)(=O)=O)C4)cc(C)nn23)cc1OC |
| > 95 | > 95 | 32 | 7 |  |  | COc1ccc(-c2c(C)nc3c(N4CC[C@@H](NS(=O)(=O)c5ccc(Cl)cc5)C4)cc(C)nn23)cc1OC |
| > 95 | > 95 | 88 | 52 |  |  | CCCCCC(=O)N[C@@H]1CCN(c2cc(C)nn3c(-c4ccc(OC)c(OC)c4)c(C)nc23)C1 |
| > 95 | > 95 | 111 | 95 |  |  | COc1ccc(-c2c(C)nc3c(N4CC[C@@H](NS(=O)(=O)C5CC5)C4)cc(C)nn23)cc1OC |
| > 95 | > 95 |  |  |  |  | COc1cc(-c2c(C)nc3c(N4CC[C@@H](NC(C)=O)C4)cc(C)nn23)ccc1F |
| > 95 | > 95 |  |  |  |  | COc1ccc(-c2c(C)nc3c(N4CC[C@@H](NC(=O)[C@@H](OC)c5ccccc5)C4)cc(C)nn23)cc1OC |
| > 95 | > 95 |  |  |  |  | COc1ccc(-c2c(C)nc3c(N4CC[C@@H](O)C4)cc(C)nn23)cc1OC |
| > 95 | > 95 |  |  |  |  | COc1ccc(-c2c(C)nc3c(N4CC[C@@H](NC(=O)c5ccccc5)C4)cc(C)nn23)cc1OC |
| > 95 | > 95 |  |  |  |  | COc1ccc(-c2c(C)nc3c(N4CC[C@@H](NC(=O)OC5CCCCC5)C4)cc(C)nn23)cc1OC |
| > 95 | > 95 |  |  |  |  | COc1ccc(-c2c(C)nc3c(N4CC[C@@H](NC(=O)Cc5ccccc5)C4)cc(C)nn23)cc1OC |
| > 95 | > 95 |  |  |  |  | COc1ccc(-c2c(C)nc3c(N4CC[C@@H](NS(=O)(=O)C(C)C)C4)cc(C)nn23)cc1OC |
| > 95 | > 95 |  |  |  |  | COc1ccc(-c2c(C)nc3c(N4CC[C@@H](NC(=O)OCc5ccccc5)C4)cc(C)nn23)cc1OC |
| > 95 | > 95 |  |  |  |  | COc1ccc(-c2c(C)nc3c(N4CC[C@@H](NC(C)=O)C4)cc(C)nn23)cn1 |
| > 95 | > 95 |  |  |  |  | COc1ccc(-c2c(C)nc3c(N4CC[C@H](O)C4)cc(C)nn23)cc1OC |

More lines, now with the values behind:

| SMILES | remaining at 1 h, 1 µM [1] [%] | remaining at 1 h, 1 µM [2] [%] | Stability (Cytochrome P450) [%] | Parent compound remaining [3] [%] | Stability ([1]; microsomes, 1 h, 1 µM) | Stability ([2]; microsomes, 1 h, 1 µM) |
| --- | --- | --- | --- | --- | --- | --- |
| COc1ccc(-c2c(C)nc3c(N4CC[C@@H](NS(=O)(=O)c5ccc(C#N)cc5)C4)cc(C)nn23)cc1OC | > 95 | > 95 |  |  |  |  |
| COc1ccc(-c2c(C)nc3c(N4CC[C@@H](N5CCOCC5)C4)cc(C)nn23)cc1OC | > 95 | > 95 |  |  |  |  |
| COc1ccc(-c2c(C)nc3c(N4CCOCC4)cc(C)nn23)cc1OC | > 95 | > 95 |  |  |  |  |
| CC(=O)N[C@@H]1CCN(c2cc(C)nn3c(-c4ccc(C(F)(F)F)cc4)c(C)nc23)C1 | > 95 | > 95 |  |  |  |  |
| CC(=O)N[C@@H]1CCN(c2cc(C)nn3c(-c4ccc(OC(F)(F)F)cc4)c(C)nc23)C1 | > 95 | > 95 | 114 | 72 |  |  |
| CC(=O)N[C@@H]1CCN(c2cc(C)nn3c(-c4cccc(N5CCOCC5)c4)c(C)nc23)C1 | > 95 | > 95 |  |  |  |  |
| COc1ccc(-c2c(C)nc3c(N4CC[C@@H](NS(=O)(=O)c5ccc(C(C)=O)cc5)C4)cc(C)nn23)cc1OC | > 95 | > 95 | 12 | 5 |  |  |
| CC(=O)N[C@@H]1CCN(c2cc(C)nn3c(-c4cccs4)c(C)nc23)C1 | > 95 | > 95 | 50 | 28 |  |  |
| CSc1ccc(-c2c(C)nc3c(N4CC[C@@H](NC(C)=O)C4)cc(C)nn23)cc1 | > 95 | > 95 | 84 | 32 |  |  |
| COc1ccc(-c2c(C)nc3c(N4CC=CC4)cc(C)nn23)cc1OC | > 95 | > 95 |  |  |  |  |
| COc1ccc(-c2c(C)nc3c(N4CC[C@@H](NS(=O)(=O)c5ccc(C)cc5)C4)cc(C)nn23)cc1OC | > 95 | > 95 | 29 | 2 |  |  |
| CCN(CCNC(C)=O)c1cc(C)nn2c(-c3ccc(OC)c(OC)c3)c(C)nc12 | > 95 | > 95 |  |  |  |  |
| CC(=O)N[C@@H]1CCN(c2cc(C)nn3cc(C)nc23)C1 | > 95 | > 95 |  |  |  |  |
| CC(=O)N[C@@H]1CCN(c2cc(C)nn3c(-c4ccco4)c(C)nc23)C1 | > 95 | > 95 |  |  |  |  |
| CC(=O)N[C@@H]1CCN(c2cc(C)nn3c(-c4ccc5cc[nH]c5c4)c(C)nc23)C1 | > 95 | > 95 |  |  |  |  |
| COc1ccc(-c2c(C)nc3c(N4CCN(C(=O)OC(C)(C)C)C4)cc(C)nn23)cc1OC | > 95 | > 95 |  |  |  |  |
| COc1ccc(-c2c(C)nc3c(N4CCN(C(=O)OC(C)(C)C)CC4)cc(C)nn23)cc1OC | > 95 | > 95 |  |  |  |  |
| COc1ccc(-c2c(C)nc3c(N4CCC(F)(F)C4)cc(C)nn23)cc1OC | > 95 | > 95 |  |  |  |  |
| COc1ccc(-c2c(C)nc3c(N4CC[C@@H](NS(=O)(=O)c5ccc(NC(C)=O)cc5)C4)cc(C)nn23)cc1OC | > 95 | > 95 |  |  |  |  |
| COc1ccc(-c2c(C)nc3c(N4CCN(C(=O)C5CCCCC5)CC4)cc(C)nn23)cc1OC | > 95 | > 95 |  |  |  |  |
| CC(=O)N[C@@H]1CCN(c2cc(C)nn3c(-c4ccc(C#N)cc4)c(C)nc23)C1 | > 95 | > 95 |  |  |  |  |
| COc1ccc(-c2c(C)nc3c(N4CC[C@@H](NC(=O)Oc5ccc6ccccc6c5)C4)cc(C)nn23)cc1OC | > 95 | > 95 |  |  |  |  |
| COc1ccc(-c2c(C)nc3c(N4CC[C@@H](n5cc(-c6ccccc6)nn5)C4)cc(C)nn23)cc1OC |  |  |  |  | Unstable | Unstable |
| CC(=O)N[C@@H]1CCN(c2cc(C)nn3c(-c4cccc(S(=O)(=O)N(C)C)c4)c(C)nc23)C1 | > 95 | > 95 |  |  |  |  |
| CC(=O)N[C@@H]1CCN(c2cc(C)nn3c(-c4ccccc4)c(C)nc23)C1 | > 95 | > 95 |  |  |  |  |
| CC(=O)N[C@@H]1CCN(c2cc(C)nn3c(-c4nccs4)c(C)nc23)C1 | > 95 | > 95 |  |  |  |  |

— ChEMBL document CHEMBL4613265, “Novel Human Neutral Sphingomyelinase 2 Inhibitors as Potential Therapeutics for Alzheimer's Disease” (J Med Chem, 2020)
